Experimental data as given in ChEMBL document CHEMBL3585302, “Synthesis and antibacterial activities of cadiolides A, B and C and analogues” (Bioorg Med Chem, 2015).
The source made the active and inactive calls. The calls are words filed in the database; no cut-off is given here.

Columns and labels:
[1] = Selectivity index, ratio of cytotoxicity against human neutrophils by annexin V-FITC and propidium iodide staining based cytofluorometry to antibacterial IC50 against Enterococcus faecalis CECT 481; type: toxicity; conditions: read-out: Selectivity Index
[2] = Selectivity index, ratio of cytotoxicity against human neutrophils by annexin V-FITC and propidium iodide staining based cytofluorometry to antibacterial IC50 against Escherichia coli CECT 405; type: toxicity; conditions: read-out: Selectivity Index
[3] = Selectivity index, ratio of cytotoxicity against human neutrophils by MTT assay to antibacterial IC50 against Escherichia coli CECT 405; type: toxicity; conditions: read-out: Selectivity Index
Staphylococcus aureus [4] = experiment: Antibacterial activity against Staphylococcus aureus CECT 86 assessed as inhibition of microbial growth incubated for 18 hrs by 2-fold microtiter broth dilution method; type: functional, organism-based; conditions: CECT 86, 18 h
Outline: (§1)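 Compounds in DMSO, ten 2-fold serial dilutions (125 down to 0.24 µg/mL tested). Bacteria at OD620 = 0.001 in Nutrient Broth mixed 1:1 with dilutions. Incubated overnight (18 h) at 28°C or 37°C according to strain. Growth read turbidimetrically at OD620. MIC is the lowest concentration giving complete growth inhibition. Triplicate runs. Tetracycline as reference.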

Escherichia coli [5] = experiment: Antibacterial activity against Escherichia coli CECT 100 assessed as inhibition of microbial growth incubated for 18 hrs by 2-fold microtiter broth dilution method; type: functional, organism-based; conditions: CECT 100, 18 h; outline: as §1
[6] = Selectivity index, ratio of cytotoxicity against human neutrophils by MTT assay to antibacterial IC50 against Salmonella typhi CECT 409; type: toxicity; conditions: read-out: Selectivity Index
[7] = Toxicity in human neutrophils assessed as induction of apoptosis at 30 and 100 uM incubated for 24 hrs by annexin V-FITC and propidium iodide staining based cytofluorometry; type: cell-based; conditions: neutrophil
Outline: (§2)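 Freshly isolated donor neutrophils (2 x 10⁶ cells/mL stock, diluted into supplemented RPMI) cultured 24 h with 30 or 100 µM. Stained with annexin V-FITC/propidium iodide; 1 x 10⁴ cells analysed by flow cytometry. Gating: annexin V+/PI− apoptotic, V+/PI+ late apoptotic/necrotic, V−/PI− viable. Mean ± SEM, n=3, compared against vehicle.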

Enterococcus faecalis [8] = experiment: Antibacterial activity against Enterococcus faecalis CECT 481 assessed as inhibition of microbial growth incubated for 18 hrs by 2-fold microtiter broth dilution method; type: functional, organism-based; conditions: CECT 481, 18 h; outline: as §1
[9] = Cytotoxicity against human neutrophils assessed as reduction in cell viability at 100 uM incubated for 24 hrs by MTT assay; type: cell-based; conditions: neutrophil
Outline: (§3)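 Neutrophils from buffy coats of healthy donors were isolated by Ficoll-Hypaque gradient and seeded at 2 x 10⁵ cells/mL in supplemented RPMI. Exposed to 30 or 100 µM for 24 h at 37 °C, then MTT (2 mg/mL in PBS) added for 3 h. Formazan dissolved in DMSO and read at 560 and 630 nm. Mean ± SEM of n=6-9 independent experiments, compared against vehicle.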

[10] = Selectivity index, ratio of cytotoxicity against human neutrophils by MTT assay to antibacterial IC50 against Staphylococcus aureus CECT 86; type: toxicity; conditions: read-out: Selectivity Index
[11] = Selectivity index, ratio of cytotoxicity against human neutrophils by MTT assay to antibacterial IC50 against Enterococcus faecalis CECT 481; type: toxicity; conditions: read-out: Selectivity Index
Bacillus subtilis [12] = experiment: Antibacterial activity against Bacillus subtilis CECT 35 assessed as inhibition of microbial growth incubated for 18 hrs by 2-fold microtiter broth dilution method; type: functional, organism-based; conditions: CECT 35, 18 h; outline: as §1
[13] = Cytotoxicity against human neutrophils assessed as reduction in cell viability at 30 uM incubated for 24 hrs by MTT assay; type: cell-based; conditions: neutrophil; outline: as §3
[14] = Selectivity index, ratio of cytotoxicity against human neutrophils by annexin V-FITC and propidium iodide staining based cytofluorometry to antibacterial IC50 against Staphylococcus aureus CECT 86; type: toxicity; conditions: read-out: Selectivity Index
Escherichia coli [15] = experiment: Antibacterial activity against Escherichia coli CECT 405 assessed as inhibition of microbial growth incubated for 18 hrs by 2-fold microtiter broth dilution method; type: functional, organism-based; conditions: CECT 405, 18 h; outline: as §1
[16] = Toxicity in human neutrophils assessed as induction of necrosis at 100 uM incubated for 24 hrs by annexin V-FITC and propidium iodide staining based cytofluorometry; type: cell-based; conditions: neutrophil; outline: as §2
Salmonella typhi [17] = experiment: Antibacterial activity against Salmonella typhi CECT 409 assessed as inhibition of microbial growth incubated for 18 hrs by 2-fold microtiter broth dilution method; type: functional, organism-based, Salmonella enterica subsp. enterica serovar Typhi; conditions: Salmonella enterica, CECT 409, 18 h
Outline: (§4)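 Compounds in DMSO, ten 2-fold serial dilutions (125 down to 0.24 µg/mL), mixed 1:1 with bacteria in Nutrient Broth at OD620 = 0.001. Incubated overnight (18 h) at 28 or 37 °C depending on strain. Growth read turbidimetrically at OD620; MIC is the lowest concentration completely inhibiting growth, per CLSI. Triplicate runs; tetracycline reference.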

[18] = Selectivity index, ratio of cytotoxicity against human neutrophils by annexin V-FITC and propidium iodide staining based cytofluorometry to antibacterial IC50 against Salmonella typhi CECT 409; type: toxicity; conditions: read-out: Selectivity Index
Bacillus cereus [19] = experiment: Antibacterial activity against Bacillus cereus CECT 148 assessed as inhibition of microbial growth incubated for 18 hrs by 2-fold microtiter broth dilution method; type: functional, organism-based; conditions: CECT 148, 18 h; outline: as §1
[20] = system: Pectobacterium carotovorum; experiment: Antibacterial activity against Erwinia carotovora CECT 225 assessed as inhibition of microbial growth incubated for 18 hrs by 2-fold microtiter broth dilution method; type: functional, organism-based; conditions: CECT 225, 18 h; outline: as §1
[21] = Toxicity in human neutrophils assessed as cell survival at 30 uM incubated for 24 hrs by annexin V-FITC and propidium iodide staining based cytofluorometry; conditions: neutrophil; outline: as §2
Bacillus subtilis [22] = experiment: Antibacterial activity against Bacillus subtilis CECT 35 assessed as inhibition of microbial growth at 125 ug/ml incubated for 18 hrs by 2-fold microtiter broth dilution method; type: functional, organism-based; outline: as §1
Salmonella typhi [23] = experiment: Antibacterial activity against Salmonella typhi CECT 409 assessed as inhibition of microbial growth at 125 ug/ml incubated for 18 hrs by 2-fold microtiter broth dilution method; type: functional, organism-based; conditions: Salmonella enterica subsp. enterica serovar Typhi; outline: as §4
[24] = system: Pectobacterium carotovorum; experiment: Antibacterial activity against Erwinia carotovora CECT 225 assessed as inhibition of microbial growth at 125 ug/ml incubated for 18 hrs by 2-fold microtiter broth dilution method; type: functional, organism-based; outline: as §1
Escherichia coli [25] = experiment: Antibacterial activity against Escherichia coli CECT 405 assessed as inhibition of microbial growth at 125 ug/ml incubated for 18 hrs by 2-fold microtiter broth dilution method; type: functional, organism-based; outline: as §1
Escherichia coli [26] = experiment: Antibacterial activity against Escherichia coli CECT 100 assessed as inhibition of microbial growth at 125 ug/ml incubated for 18 hrs by 2-fold microtiter broth dilution method; type: functional, organism-based; outline: as §1
Enterococcus faecalis [27] = experiment: Antibacterial activity against Enterococcus faecalis CECT 481 assessed as inhibition of microbial growth at 125 ug/ml incubated for 18 hrs by 2-fold microtiter broth dilution method; type: functional, organism-based; outline: as §1
Bacillus cereus [28] = experiment: Antibacterial activity against Bacillus cereus CECT 148 assessed as inhibition of microbial growth at 125 ug/ml incubated for 18 hrs by 2-fold microtiter broth dilution method; type: functional, organism-based; outline: as §1
Staphylococcus aureus [29] = experiment: Antibacterial activity against Staphylococcus aureus CECT 86 assessed as inhibition of microbial growth at 125 ug/ml incubated for 18 hrs by 2-fold microtiter broth dilution method; type: functional, organism-based; outline: as §1

O=C1O/C(=C\c2ccc(O)c(Br)c2)C(c2ccc(O)c(Br)c2)=C1C(=O)c1ccc(O)c(Br)c1
selectivity ratio [1]: 5
selectivity ratio [2]: 5
selectivity ratio [3]: 5
IC50 (Staphylococcus aureus [4]): 3.06 µM
MIC (Staphylococcus aureus [4]): 1.95 µg/mL
IC50 (Escherichia coli [5]): > 196 µM
MIC (Escherichia coli [5]): > 125 µg/mL
selectivity ratio [6]: 5
Activity [7]: Non-toxic
IC50 (Enterococcus faecalis [8]): 3.06 µM
MIC (Enterococcus faecalis [8]): 1.95 µg/mL
Activity [9]: Toxic
selectivity ratio [10]: 5
selectivity ratio [11]: 5
MIC (Bacillus subtilis [12]): 125 µg/mL
Activity [13]: Non-toxic
selectivity ratio [14]: 5
IC50 (Escherichia coli [15]): 3.06 µM
MIC (Escherichia coli [15]): 1.95 µg/mL
Activity [16]: 98%
IC50 (Salmonella typhi [17]): 3.06 µM
MIC (Salmonella typhi [17]): 1.95 µg/mL
selectivity ratio [18]: 5
IC50 (Bacillus cereus [19]): 3.06 µM
MIC (Bacillus cereus [19]): 1.95 µg/mL
MIC [20]: 125 µg/mL
Activity [21]: Non-toxic

COc1ccc(C2=C(C(=O)c3ccc(O)cc3)C(=O)O/C2=C\c2ccc(O)c(Br)c2)cc1
growth inhibition (GI) (Bacillus subtilis [22]): inactive
growth inhibition (GI) (Salmonella typhi [23]): inactive
growth inhibition (GI) [24]: inactive
growth inhibition (GI) (Escherichia coli [25]): inactive
growth inhibition (GI) (Escherichia coli [26]): inactive
growth inhibition (GI) (Enterococcus faecalis [27]): inactive
growth inhibition (GI) (Bacillus cereus [28]): inactive
growth inhibition (GI) (Staphylococcus aureus [29]): inactive

COc1ccc(C2=C(C(=O)c3ccc(O)c(Br)c3)C(=O)O/C2=C\c2cc(Br)c(O)c(Br)c2)cc1Br
growth inhibition (GI) (Bacillus subtilis [22]): inactive
growth inhibition (GI) (Salmonella typhi [23]): inactive
growth inhibition (GI) [24]: inactive
growth inhibition (GI) (Escherichia coli [25]): inactive
growth inhibition (GI) (Escherichia coli [26]): inactive
growth inhibition (GI) (Enterococcus faecalis [27]): inactive
growth inhibition (GI) (Bacillus cereus [28]): inactive
growth inhibition (GI) (Staphylococcus aureus [29]): inactive

COc1ccc(C2=C(C(=O)c3ccc(O)cc3)C(=O)O/C2=C\c2ccc(O)cc2)cc1
growth inhibition (GI) (Bacillus subtilis [22]): inactive
growth inhibition (GI) (Salmonella typhi [23]): inactive
growth inhibition (GI) [24]: inactive
growth inhibition (GI) (Escherichia coli [25]): inactive
growth inhibition (GI) (Escherichia coli [26]): inactive
growth inhibition (GI) (Enterococcus faecalis [27]): inactive
growth inhibition (GI) (Bacillus cereus [28]): inactive
growth inhibition (GI) (Staphylococcus aureus [29]): inactive

COc1ccc(C2=C(C(=O)c3cc(Br)c(O)c(Br)c3)C(=O)O/C2=C\c2cc(Br)c(O)c(Br)c2)cc1
growth inhibition (GI) (Bacillus subtilis [22]): inactive
growth inhibition (GI) (Salmonella typhi [23]): inactive
growth inhibition (GI) [24]: inactive
growth inhibition (GI) (Escherichia coli [25]): inactive
growth inhibition (GI) (Escherichia coli [26]): inactive
growth inhibition (GI) (Enterococcus faecalis [27]): inactive
growth inhibition (GI) (Bacillus cereus [28]): inactive
growth inhibition (GI) (Staphylococcus aureus [29]): inactive

O=C1O/C(=C\c2ccc(O)c(Br)c2)C(c2cc(Br)c(O)c(Br)c2)=C1C(=O)c1ccco1
selectivity ratio [1]: 5
selectivity ratio [2]: 5
selectivity ratio [3]: 5
IC50 (Staphylococcus aureus [4]): 3.19 µM
MIC (Staphylococcus aureus [4]): 1.95 µg/mL
IC50 (Escherichia coli [5]): 25.6 µM
MIC (Escherichia coli [5]): 15.6 µg/mL
selectivity ratio [6]: 5
Activity [7]: Non-toxic
IC50 (Enterococcus faecalis [8]): 3.19 µM
MIC (Enterococcus faecalis [8]): 1.95 µg/mL
Activity [9]: Toxic
selectivity ratio [10]: 5
selectivity ratio [11]: 5
MIC (Bacillus subtilis [12]): 125 µg/mL
Activity [13]: Non-toxic
selectivity ratio [14]: 5
IC50 (Escherichia coli [15]): 6.38 µM
MIC (Escherichia coli [15]): 3.9 µg/mL
Activity [16]: 57%
IC50 (Salmonella typhi [17]): 3.19 µM
MIC (Salmonella typhi [17]): 1.95 µg/mL
selectivity ratio [18]: 5
IC50 (Bacillus cereus [19]): 6.38 µM
MIC (Bacillus cereus [19]): 3.9 µg/mL
MIC [20]: 125 µg/mL
Activity [21]: Non-toxic
